Laboratory results published in ChEMBL document CHEMBL1955828, “Anti-mycobacterial activities of some cationic and anionic calix[4]arene derivatives” (Bioorg Med Chem, 2012).
In brackets after ≈: the same amount, converted by molar mass.

What was measured:
[1] = system: Mycobacterium tuberculosis; experiment: Antimycobacterial activity against isoniazid-resistant Mycobacterium tuberculosis MYC5165 after 6 days by MTT assay; format: functional, organism-based; conditions: MYC5165, 144 h
Procedure, shortened: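 Twofold serial compound dilutions in Middlebrook 7H9 broth were inoculated with bacterial suspension in 7H9 (H37Rv, or INH-resistant MYC5165) and incubated 6 days. MTT (1 mg/mL) was then added, followed by 1 more day of incubation, solubilisation buffer, and OD read at 570 nm. MIC was the lowest concentration inhibiting growth relative to untreated bacilli, and IC50 was also determined.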

[2] = Selectivity ratio of CC50 for human MRC5 cells to MIC for isoniazid-resistant Mycobacterium tuberculosis MYC5165; format: functional
[3] = system: Mycobacterium tuberculosis; experiment: Ratio of MIC for isoniazid to compound MIC isoniazid-resistant Mycobacterium tuberculosis MYC5165 after 6 days by MTT assay; format: functional

Row | SMILES | MIC [1] [µM] | IC50 [1] [nM] | Ratio [2] | Ratio [3]
1 | O=C(O)c1cn(C2CC2)c2cc(N3CCNCC3)c(F)cc2c1=O [CIPROFLOXACIN] | 2.5 (≈ 0.828 µg/mL) | – | – | –
2 | Cc1ccc(-c2ccc(COc3c4cc(CCNC(=N)N)cc3Cc3cc(CCNC(=N)N)cc(c3O)Cc3cc(CCNC(=N)N)cc(c3OCc3ccc(-c5ccc(C)cn5)nc3)Cc3cc(CCNC(=N)N)cc(c3O)C4)cn2)nc1.O=C(O)C(F)(F)F | 0.4 | 100 | 85 | 15
3 | Cc1csc(-c2nc(COc3c4cc(CCNC(=N)N)cc3Cc3cc(CCNC(=N)N)cc(c3O)Cc3cc(CCNC(=N)N)cc(c3OCc3csc(-c5nc(C)cs5)n3)Cc3cc(CCNC(=N)N)cc(c3O)C4)cs2)n1.O=C(O)C(F)(F)F | 0.1 | < 100 | 6 | 125
4 | N=C(N)NCCc1cc2c(O)c(c1)Cc1cc(CCNC(=N)N)cc(c1O)Cc1cc(CCNC(=N)N)cc(c1O)Cc1cc(CCNC(=N)N)cc(c1O)C2.O=C(O)C(F)(F)F | 0.8 | 100 | 256 | 15
5 | NCCc1cc2c(O)c(c1)Cc1cc(CCN)cc(c1O)Cc1cc(CCN)cc(c1O)Cc1cc(CCN)cc(c1O)C2 | 3.2 (≈ 1.91 µg/mL) | 700 | – | –
6 | NNC(=O)c1ccncc1 [ISONIAZID] | 12.5 (≈ 1.71 µg/mL) | – | – | –
7 | Cc1ccc(-c2ccc(COc3c4cc(CCN)cc3Cc3cc(CCN)cc(c3O)Cc3cc(CCN)cc(c3OCc3ccc(-c5ccc(C)cn5)nc3)Cc3cc(CCN)cc(c3O)C4)cn2)nc1 | 1.6 (≈ 1.54 µg/mL) | 500 | – | –
